Reference: PMC4091685 (Cancer chemotherapy and pharmacology, 2014)
Like-named read-outs stand apart in the source and are kept apart here.

What was measured:
[1] = tested on: MV4–11 human AML cell line; assay: In vitro cytotoxic activity, Alamar Blue viability assay; assay type: cell-based
[2] = tested on: AML patient cells (bulk, CD34+, CD34+CD38−, CD34+CD38+); assay: Apoptosis; assay type: cell-based; conditions: Homo sapiens, 24 h
Method in brief: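 Fresh peripheral blood came from AML patients with blasts of 95% or higher. Mononuclear cells were isolated on Ficoll-Hypaque and cultured in RPMI 1640 with 10% heat-inactivated FCS, 2mM glutamine and penicillin/streptomycin, on murine MS-5 stromal cells. Cells were stained for CD45, CD34, CD38 and annexin V Cy5, with leukemic cells gated as CD45+. Flow cytometry gave % annexin V+ cells, and EC50 was derived across test compound concentrations. Representative of two patients' samples.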

[3] = tested on: AML patient cells (bulk, CD34+, CD34+CD38−, CD34+CD38+); assay: Viable cell count in AML patients' samples, flow cytometry; assay type: cell-based; conditions: Homo sapiens, 24 h
Method in brief: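 AML patient peripheral blood (blasts 95% or higher) was Ficoll-Hypaque purified and cultured in RPMI 1640 with 10% heat-inactivated FCS, 2mM glutamine and penicillin/streptomycin, cocultured with murine MS-5 stromal cells. Leukemic cells were gated CD45+ and subdivided by CD34/CD38. Viable counts came from CountBright beads on annexin V/7-AAD-negative events by flow cytometry. EC50 was derived across test compound concentrations. Representative of two patients' samples.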

[4] = MTD following a single i.v. injection in rats; conditions: Sprague Dawley, rat, in vivo, iv
Sprague-Dawley rats [5] = conditions: rat, in vivo, iv
[6] = rat, in vivo
[7] = beagle, dog, in vivo
in vivo = conditions: rat
[8] = 7-day repeat dose i.v. rat toxicology comparison study; conditions: both, Sprague-Dawley, rat, in vivo, iv
Sprague-Dawley rats [9] = assay: as above; conditions: MRx102 3.0 mg/kg/day or triptolide 0.3 mg/kg/day i.v.
[10] = female, Sprague Dawley, iv, 0.05 mg/kg/day
[11] = female, Sprague Dawley, iv, 0.15 mg/kg/day
[12] = female, Sprague-Dawley, iv, 3 mg/kg/day
[13] = male, Sprague Dawley, iv, 0.05 mg/kg/day
[14] = male, Sprague Dawley, iv, 0.15 mg/kg/day
[15] = male, Sprague Dawley, iv, 0.3 mg/kg/day
[16] = male, Sprague Dawley, iv, 0.5 mg/kg/day
[17] = male, Sprague Dawley, iv, 1.5 mg/kg/day
[18] = male, Sprague Dawley, iv, 3 mg/kg/day
[19] = male, Sprague-Dawley, iv, 1.5 mg/kg/day
[20] = male, Sprague-Dawley, iv, 3 mg/kg/day
[21] = female, Sprague Dawley, iv, 0.3 mg/kg/day

`CC(C)[C@]12O[C@H]1[C@@H]1O[C@]13[C@]1(O[C@H]1C[C@H]1C4=C(CC[C@@]13C)C(=O)OC4)[C@@H]2O` [Triptolide] gave an IC50 ([1]; MV4-11, 24 h) of 24.1 nM, an IC50 ([1]; MV4-11, 48 h) of 7.29 nM and an IC50 ([1]; MV4-11, 72 h) of 5.6 nM. It also gave an EC50 ([2]; read-out: EC50 - Annexin V +, 24 h, + MS-5, Bulk) of 2.34 nM, an EC50 ([2]; read-out: EC50 - Annexin V +, 24 h, + MS-5, CD34+) of 2.35 nM and an EC50 ([2]; read-out: EC50 - Annexin V +, 24 h, + MS-5, CD34+38+) of 2.3 nM. For the same compound, the EC50 ([2]; read-out: EC50 - Annexin V +, 24 h, + MS-5, CD34+38−) was 2.37 nM, the EC50 ([2]; read-out: EC50 - Annexin V +, 24 h, Alone, Bulk) was 2.13 nM and the EC50 ([2]; read-out: EC50 - Annexin V +, 24 h, Alone, CD34+) was 2.13 nM. For the same compound, the EC50 ([2]; read-out: EC50 - Annexin V +, 24 h, Alone, CD34+38+) was 2.09 nM, the EC50 ([2]; read-out: EC50 - Annexin V +, 24 h, Alone, CD34+38−) was 2.14 nM and the EC50 ([3]; read-out: EC50 -Cell Count, 24 h, + MS-5, Bulk) was 2.33 nM. For the same compound, the EC50 ([3]; read-out: EC50 -Cell Count, 24 h, + MS-5, CD34+) was 2.38 nM, the EC50 ([3]; read-out: EC50 -Cell Count, 24 h, + MS-5, CD34+38+) was 2.62 nM and the EC50 ([3]; read-out: EC50 -Cell Count, 24 h, + MS-5, CD34+38−) was 2.3 nM. It also gave an EC50 ([3]; read-out: EC50 -Cell Count, 24 h, Alone, Bulk) of 2.19 nM, an EC50 ([3]; read-out: EC50 -Cell Count, 24 h, Alone, CD34+) of 2.15 nM and an EC50 ([3]; read-out: EC50 -Cell Count, 24 h, Alone, CD34+38+) of 2.13 nM. The EC50 ([3]; read-out: EC50 -Cell Count, 24 h, Alone, CD34+38−) was 2.13 nM, the MTD ([4]; female) was 0.317 mg/kg and the MTD ([4]; male) was 0.63 mg/kg. For the same compound, the “histopathology, females” value (Sprague-Dawley rats [5]) was “no microscopic effect”, the “histopathology, males” value (Sprague-Dawley rats [5]) was “intraluminal cellular debris in the epididymis” and the reticulocytes (Sprague-Dawley rats [5]) was “decreased reticulocytes”. The “T1/2,e of triptolide after MRx102 injection relative to after triptolide” value ([6]; Sprague-Dawley) was “over 7 fold”, the “T1/2,e range” value ([6]; Sprague-Dawley) was 51 to 222 min and the “AUC0-inf Median” value ([6]; both, Sprague Dawley, iv) was 29.69 ng·h/mL. The “Cmax Median” value ([6]; both, Sprague Dawley, iv) was 23.8 ng/mL, the “Cmax range” value ([6]; both, Sprague Dawley, iv) was 7.83 to 41.1 ng/mL and the “T1/2,e Median” value ([6]; both, Sprague Dawley, iv) was 96 min. The “T1/2,e range” value ([6]; both, Sprague Dawley, iv) was 51 to 786 min, the AUC0-inf [6, 10] was 8.14 ng·h/mL and the Cl [6, 10] was 6.1 L/h. It also gave a Cmax [6, 10] of 11.0 ng/mL, a Vz [6, 10] of 2.2 L and an AUC0-inf [6, 11] of 36.82 ng·h/mL. It also gave a Cl [6, 11] of 4.1 L/h, a Cmax [6, 11] of 48.6 ng/mL and a Vz [6, 11] of 1.3 L. The Cmax range ([6]; female, Sprague-Dawley, iv, 3 mg/kg) was 11.8 to 41.1 ng/mL, the Cmax [6, 12] was 41.1 ng/mL and the Tmax [6, 12] was 60 min. The “T1/2,e” value [6, 13] was 10.2 min, the Vz [6, 13] was 0.2 L and the AUC0-inf [6, 14] was 37.95 ng·h/mL. For the same compound, the C0 [6, 14] was 130 ng/mL, the Cl [6, 14] was 4.0 L/h and the Cmax [6, 14] was 49.7 ng/mL. For the same compound, the “T1/2,e” value [6, 14] was 12.6 min, the Vz [6, 14] was 1.2 L and the AUC0-inf [6, 15] was 75.92 ng·h/mL. For the same compound, the C0 [6, 15] was 273 ng/mL, the Cl [6, 15] was 4.0 L/h and the “T1/2,e” value [6, 15] was 14.4 min. The AUC0-inf [6, 16] was 15.97 ng·h/mL, the “T1/2,e” value [6, 16] was 51 min and the AUC0-inf [6, 17] was 164.8 ng·h/mL. The Cmax [6, 17] was 9.17 ng/mL, the “T1/2,e” value [6, 17] was 786 min and the Tmax [6, 17] was 30 min. For the same compound, the AUC0-inf [6, 18] was 66.12 ng·h/mL, the Cmax [6, 18] was 16.0 ng/mL and the “T1/2,e” value [6, 18] was 222 min. The AUC0-inf [6, 19] was 12.66 ng·h/mL, the Cmax [6, 19] was 7.83 ng/mL and the “T1/2,e” value [6, 19] was 66 min. The Cmax range ([6]; male, Sprague-Dawley, iv, 3 mg/kg) was 7.83 to 32.5 ng/mL, the AUC0-inf [6, 20] was 269.69 ng·h/mL and the Cmax [6, 20] was 17.7 ng/mL. The “T1/2,e” value [6, 20] was 84 min, the accumulation index [6] was “less than unity” and the “AUC0–24hr Median” value ([7]; iv) was 34.83 ng·h/mL. For the same compound, the “AUC0–24hr Range” value ([7]; iv) was 1.50 to 212.0 ng·h/mL, the “Cmax Median” value ([7]; iv) was 3.44 ng/mL and the “Cmax range” value ([7]; iv) was 2.0 to 49.0 ng/mL. The Cmax range ([7]; female) was 2.0 to 21.1 ng/mL, the Cmax range ([7]; male) was 2.22 to 49.0 ng/mL and the “AUC0–24hr” value ([7]; male, iv, 0.1 mg/kg/day) was 25.53 ng·h/mL. It also gave a Cmax ([7]; male, iv, 0.1 mg/kg/day) of 2.22 ng/mL, a Tmax ([7]; male, iv, 0.1 mg/kg/day) of 120 min and a clearance (in vivo; Sprague-Dawley, Cl range) of 15.5 to 102 mL/min. For the same compound, the Vd (in vivo; Sprague-Dawley, Vz range) was 0.2 to 2.2 L, the AUC0-inf (in vivo; both, Sprague Dawley, iv, AUC0-inf Median) was 51.4 ng·h/mL and the Cmax (in vivo; both, Sprague Dawley, iv, Cmax Median) was 59 ng/mL. The Cmax (in vivo; both, Sprague Dawley, iv, Cmax Range) was 11 to 189 ng/mL, the half-life (in vivo; both, Sprague Dawley, iv, T1/2,e Median) was 13.2 min and the half-life (in vivo; both, Sprague Dawley, iv, T1/2,e Range) was 9 to 23.4 min. For the same compound, the Tmax (in vivo; [10]) was 15 min, the AUC0-inf (in vivo; female, Sprague Dawley, iv, 0.05 mg/kg/day, AUC0-inf) was 12.5 ng·h/mL and the clearance (in vivo; female, Sprague Dawley, iv, 0.05 mg/kg/day, Cl) was 66.7 mL/min. The Cmax (in vivo; female, Sprague Dawley, iv, 0.05 mg/kg/day, Cmax) was 15.4 ng/mL, the half-life (in vivo; female, Sprague Dawley, iv, 0.05 mg/kg/day, T1/2,e) was 15 min and the Vd (in vivo; female, Sprague Dawley, iv, 0.05 mg/kg/day, Vz) was 1.4 L. For the same compound, the Tmax (in vivo; [11]) was 15 min, the AUC0-inf (in vivo; female, Sprague Dawley, iv, 0.15 mg/kg/day, AUC0-inf) was 72.1 ng·h/mL and the clearance (in vivo; female, Sprague Dawley, iv, 0.15 mg/kg/day, Cl) was 35 mL/min. The Cmax (in vivo; female, Sprague Dawley, iv, 0.15 mg/kg/day, Cmax) was 74.6 ng/mL, the half-life (in vivo; female, Sprague Dawley, iv, 0.15 mg/kg/day, T1/2,e) was 19.8 min and the Vd (in vivo; female, Sprague Dawley, iv, 0.15 mg/kg/day, Vz) was 1 L. For the same compound, the Tmax (in vivo; [21]) was 15 min, the AUC0-inf (in vivo; female, Sprague Dawley, iv, 0.3 mg/kg/day, AUC0-inf) was 162 ng·h/mL and the C0 (in vivo; [21]) was 436 ng/mL. For the same compound, the clearance (in vivo; female, Sprague Dawley, iv, 0.3 mg/kg/day, Cl) was 31.7 mL/min, the Cmax (in vivo; female, Sprague Dawley, iv, 0.3 mg/kg/day, Cmax) was 189 ng/mL and the half-life (in vivo; female, Sprague Dawley, iv, 0.3 mg/kg/day, T1/2,e) was 23.4 min. The Vd (in vivo; female, Sprague Dawley, iv, 0.3 mg/kg/day, Vz) was 1 L, the Cmax (in vivo; female, Sprague-Dawley, iv, 0.3 mg/kg, Cmax range) was 11 to 189 ng/mL and the Tmax (in vivo; [13]) was 15 min. It also gave a half-life (in vivo; male, Sprague Dawley, iv, 0.05 mg/kg/day, T1/2,e) of 9 min, a Tmax (in vivo; [14]) of 15 min and a C0 (in vivo; [14]) of 234 ng/mL. For the same compound, the clearance (in vivo; male, Sprague Dawley, iv, 0.15 mg/kg/day, Cl) was 48.3 mL/min, the Cmax (in vivo; male, Sprague Dawley, iv, 0.15 mg/kg/day, Cmax) was 59 ng/mL and the half-life (in vivo; male, Sprague Dawley, iv, 0.15 mg/kg/day, T1/2,e) was 11.4 min. The Vd (in vivo; male, Sprague Dawley, iv, 0.15 mg/kg/day, Vz) was 0.8 L, the Tmax (in vivo; [15]) was 15 min and the AUC0-inf (in vivo; male, Sprague Dawley, iv, 0.3 mg/kg/day, AUC0-inf) was 101 ng·h/mL. It also gave a C0 (in vivo; [15]) of 383 ng/mL, a clearance (in vivo; male, Sprague Dawley, iv, 0.3 mg/kg/day, Cl) of 50 mL/min and a Cmax (in vivo; male, Sprague Dawley, iv, 0.3 mg/kg/day, Cmax) of 130 ng/mL. The half-life (in vivo; male, Sprague Dawley, iv, 0.3 mg/kg/day, T1/2,e) was 10.8 min, the Vd (in vivo; male, Sprague Dawley, iv, 0.3 mg/kg/day, Vz) was 0.8 L and the Cmax (in vivo; male, Sprague-Dawley, iv, 0.3 mg/kg, Cmax range) was 18.2 to 130 ng/mL. For the same compound, the NOAEL at 7 days [8] was 0.05 to 0.15 mg/kg and the “survival of high-dose females” value (Sprague-Dawley rats [9]) was “euthanized prior to Day 7”.
